Reference: ChEMBL document CHEMBL2150868, “Bi-, tri-, and polycyclic acylphloroglucinols from Hypericum empetrifolium” (J Nat Prod, 2012)

What was measured:
[1] = Antiangiogenic activity in SV-40T transfected human HMEC1 cells assessed as inhibition of cell proliferation after 72 hrs by crystal violet staining; format: functional, cell-based; details: HMEC-1, 72 h
How it was run: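 SV-40T-transfected human microvascular endothelial HMEC-1 cells kept at 37 °C, 5% CO2, humidified. Seeded 1.5 × 10^3 cells/well in endothelial growth medium with 10% FCS, allowed 24 h adhesion (crystal-violet baseline plate). Exposed to 0.1−30 or 0.2−60 μM compound (DMSO; 0.1% DMSO control) for 72 h. Crystal violet stain, A540. IC50 ± SD from three independent experiments, hexaplicates.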

[2] = Antiangiogenic activity in bovine endothelial cells assessed as inhibition of cell proliferation; format: functional, cell-based; details: Bos taurus

SMILES	IC50 [1] [µM]	IC50 [2] [µM]
CC(C)=CCCC1(C)CCc2c(O)cc(O)c(C(=O)C(C)C)c2O1 (centres undefined)	16.5	
CC(C)=CCCC1(C)C=Cc2c(O)cc(O)c(C(=O)C(C)C)c2O1 (centres undefined) [EMPETRIKARINEN A]	24.4	
CCC(C)C(=O)c1c(O)cc(O)c2c1OC(C)(CCC=C(C)C)C=C2 (centres undefined) [EMPETRIKARINEN B]	15	
CC(C)C(=O)c1c(O)cc(O)c2c1O[C@]1(C)CCCC(C)(C)[C@H]1C2 (relative stereo) [EMPETRIFERDINAN A]	24.4	
CC(C)=CCC[C@]1(C)[C@@H](CC=C(C)C)C[C@]2(CC=C(C)C)C(=O)C(CC=C(C)C)=C(O)[C@@]1(C(=O)C(C)C)C2=O		2.1
CCC(C)C(=O)c1c(O)cc(O)c2c1O[C@]1(C)CC[C@@H](O)C(C)(C)[C@H]1C2 (relative stereo) [EMPETRIFERDINOL]	29.2	
CCC(C)C(=O)c1c(O)cc2c3c1OC(C)(C)C1CCC(C)(CC31)O2 (centres undefined) [EMPETRIFRANZINAN C]	9.2	
CCC(C)C(=O)c1c(O)cc(O)c2c1OC(C)(CCC=C(C)C)CC2 (centres undefined)	13.3	
CCC(C)C(=O)c1c(O)cc(O)c2c1O[C@]1(C)CCCC(C)(C)[C@H]1C2 (relative stereo) [EMPETRIFERDINAN B]	16.6	
CCC(C)C(=O)c1c(O)cc2c(c1O)CCC(C)(CCC=C(C)C)O2 (centres undefined)	21.1	
CCC(C)C(=O)c1c(O)cc(O)c2c1O[C@](C)(CCC=C(C)C)[C@@H](O)C2 (relative stereo) [EMPETRIKARINOL B]	18.4	
CC(C)=CCCC1(C)CCc2c(cc(O)c(C(=O)C(C)C)c2O)O1 (centres undefined)	29.6	
COc1cc(O)c(CC=C(C)C)c(O)c1C(=O)/C=C/c1ccc(O)cc1 [XANTHOHUMOL]	11.4	
CC(C)=CCC[C@@]1(C)Oc2c(c(O)cc(O)c2C(=O)C(C)C)C[C@@H]1O (relative stereo) [EMPETRIKARINOL A]	23.4	
